Measured values of several laboratories.
Protocols differ between the studies behind these lines.
Target: Mitogen-activated protein kinase kinase kinase 9 (MAP3K9, Homo sapiens, UniProt P80192)

Compound | observed | mode | technique | tested at | measurement | result
c1cc(CN2CCOCC2)cc(Nc2nccc(NCCc3cnc[nH]3)n2)c1 | enzyme activity | inhibitor | radiometric | 1 µM | remaining activity | 73%
CCCCNc1ncc2c(-c3ccc(F)cc3)nn(C[C@H]3CC[C@H](N)CC3)c2n1 | target engagement in cells | inhibitor | chemoproteomics | 20 mM | inhibition | 54.9%
CCCS(=O)(=O)Nc1ccc(F)c(C(=O)c2c[nH]c3ncc(-c4ccc(Cl)cc4)cc23)c1F | enzyme activity | inhibitor | – | 1 µM | inhibition | < 10%
c1ccc(N2CCN(Cc3nc4ccccc4[nH]3)CC2)nc1 | binding | – | competition with immobilised ligand | 1 µM | remaining binding | 100%
Brc1cnc(Nc2cccc(CN3CCOCC3)c2)nc1NCCc1c[nH]cn1 | enzyme activity | inhibitor | radiometric | 1 µM | remaining activity | -1%
Cc1nc(N2CC[C@@H](O)C2)ncc1-c1cc(C(F)(F)F)cc2[nH]ncc12 | binding | – | competition with immobilised ligand | 1 µM | remaining binding | 100%
O=C1NC(=O)c2cc(Nc3ccc(F)cc3)c(Nc3ccc(F)cc3)cc21 | cell-free assay | – | – | 0.5 µM | remaining signal | 102%
COc1cc2ncnc(Nc3ccc(Oc4ccccc4)cc3C)c2cc1OC | enzyme activity | inhibitor | – | 1 µM | inhibition | 9%
Cc1ccc(Nc2nccc(N(C)c3ccc4c(C)n(C)nc4c3)n2)cc1S(N)(=O)=O | enzyme activity | inhibitor | – | 10 µM | inhibition | 92%
Oc1cccc(-c2nc(N3CCOCC3)c3oc4ncccc4c3n2)c1 | cell-free assay | – | – | 0.5 µM | remaining signal | 103%
CC(C)c1ccc(NC(=O)c2cccs2)c(-c2nc3ccccc3[nH]c2=O)c1 | enzyme activity | inhibitor | – | 1 µM | activity vs control | 92%
O=C(NCCCNc1nc(Nc2cccc(NC(=O)N3CCCC3)c2)ncc1Br)C1CCC1 | enzyme activity | inhibitor | radiometric | 1 µM | remaining activity | 0%
CC/C(=N\NC(=O)NCc1cccc(O)c1)c1ccc(O)c(C)c1O | enzyme activity | inhibitor | – | 0.1 µM | inhibition | 5.1%
CCC(=O)N[C@H]1CC[C@@H](C(=O)N(C)c2ccc(-c3nc4ccccc4o3)cc2)C1 | cell-free assay | – | competition with immobilised ligand | 1 µM | remaining binding | 100%
Cc1nn(CC(F)(F)F)cc1Nc1ncc(C2CC2)c(NCCCNC(=O)C2CCC2)n1 | enzyme activity | inhibitor | radiometric | 1 µM | remaining activity | 78%
C=CC(=O)Nc1cc(Nc2nccc(Nc3cc(Cl)c(F)cc3C(C)(C)O)n2)c(OC)cc1N1CC[C@@H](N(C)C)C1 | enzyme activity | inhibitor | – | 1 µM | inhibition | 33%
CO[C@H]1CC[C@H](CNc2ccc(S(=O)(=O)NC(=O)c3ccc(N4CCN(CC5=C(c6ccc(Cl)cc6)CC(C)(C)CC5)CC4)cc3Oc3cnc4[nH]ccc4c3)cc2[N+](=O)[O-])CC1 | cell-free assay | – | competition with immobilised ligand | 1 µM | remaining binding | 84%
NS(=O)(=O)c1ccc(CNc2ccnc(Nc3cccc(NC(=O)N4CCCC4)c3)n2)cc1 | enzyme activity | inhibitor | radiometric | 1 µM | remaining activity | 86%
C[C@@H]1CN(c2cc(-c3nn(C)c4ccc(OC5(C)CC5)cc34)ncn2)C[C@H](C)O1 | cell-free assay | – | competition with immobilised ligand | 1 µM | remaining binding | 100%
NS(=O)(=O)c1ccc(CNc2nc(Nc3cccc(CN4CCOCC4)c3)ncc2Br)cc1 | enzyme activity | inhibitor | radiometric | 1 µM | remaining activity | 25%
